Values after ≈ are worked out from the molar mass of the structure shown.
Tests used:
Pseudomonas aeruginosa [1] = assay: Antimicrobial activity against Pseudomonas aeruginosa after 24 hrs by micro-dilution susceptibility method; assay type: functional
How it was run: (§1)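 Broth microdilution in Müller-Hinton broth against S. aureus IFO 3060, B. subtilis IFO 3007, E. coli IFO 3301 and P. aeruginosa IFO 3448. These are the same standard strains used in the disc-diffusion primary screen. Compounds were solubilized in DMSO. MIC recorded as the minimal inhibitory concentration.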

Micrococcus luteus [2] = assay: Antimicrobial activity against Micrococcus luteus after 24 hrs by micro-dilution susceptibility method; assay type: functional
How it was run: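 MIC by broth microdilution in Müller-Hinton broth against M. luteus IFO 3232, the same strain used in the disc-diffusion primary screen.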

Bacillus subtilis [3] = assay: Antimicrobial activity against Bacillus subtilis after 24 hrs by micro-dilution susceptibility method; assay type: functional; how it was run: as §1
Staphylococcus aureus [4] = assay: Antimicrobial activity against Staphylococcus aureus after 24 hrs by micro-dilution susceptibility method; assay type: functional; how it was run: as §1
Micrococcus luteus [5] = assay: Antimicrobial activity against Micrococcus luteus at 100 ug after 24 hrs by agar disc diffusion method; assay type: functional
How it was run: (§2)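 Agar disc diffusion on Müller-Hinton agar. Sterile 8 mm filter-paper discs were moistened with the compound in DMSO. Strains were B. subtilis IFO 3007 and M. luteus IFO 3232. Plates were incubated at 37 °C, and growth-inhibition zone diameters were measured in mm after 24 h. DMSO served as the solvent control.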

Bacillus subtilis [6] = assay: Antimicrobial activity against Bacillus subtilis at 100 ug after 24 hrs by agar disc diffusion method; assay type: functional; how it was run: as §2
Escherichia coli [7] = assay: Antimicrobial activity against Escherichia coli after 24 hrs by micro-dilution susceptibility method
Pseudomonas aeruginosa [8] = assay: Antimicrobial activity against Pseudomonas aeruginosa at 200 ug after 24 hrs by agar disc diffusion method; assay type: functional; conditions: read-out: DIZ
Escherichia coli [9] = assay: Antimicrobial activity against Escherichia coli at 200 ug after 24 hrs by agar disc diffusion method; assay type: functional; conditions: read-out: DIZ
Micrococcus luteus [10] = assay: Antimicrobial activity against Micrococcus luteus at 200 ug after 24 hrs by agar disc diffusion method; assay type: functional; conditions: read-out: DIZ
Bacillus subtilis [11] = assay: Antimicrobial activity against Bacillus subtilis at 200 ug after 24 hrs by agar disc diffusion method; assay type: functional; conditions: read-out: DIZ
Dihydrofolate reductase = biological target: T1, Dihydrofolate reductase (Bos taurus, UniProt P00376); assay: Inhibition of bovine DHFR after 2 mins by spectrophotometry
T1 sequence (P00376 whole entry): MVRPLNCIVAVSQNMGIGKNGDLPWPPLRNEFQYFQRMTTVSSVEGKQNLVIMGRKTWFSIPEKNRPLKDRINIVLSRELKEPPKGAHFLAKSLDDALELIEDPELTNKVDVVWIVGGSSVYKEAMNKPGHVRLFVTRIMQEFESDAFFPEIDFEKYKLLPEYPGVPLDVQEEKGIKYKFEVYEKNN

Staphylococcus aureus [12] = assay: Antimicrobial activity against Staphylococcus aureus at 200 ug after 24 hrs by agar disc diffusion method; assay type: functional; conditions: read-out: DIZ

Molecule	MIC (Pseudomonas aeruginosa [1])	MIC (Micrococcus luteus [2])	MIC (Bacillus subtilis [3])	MIC (Staphylococcus aureus [4])	inhibition zone (IZ) (Micrococcus luteus [5])	inhibition zone (IZ) (Bacillus subtilis [6])	MIC (Escherichia coli [7])	zone of inhibition at 200 µg/disc (Pseudomonas aeruginosa [8])	zone of inhibition at 200 µg/disc (Escherichia coli [9])	zone of inhibition at 200 µg/disc (Micrococcus luteus [10])	zone of inhibition at 200 µg/disc (Bacillus subtilis [11])	IC50 (Dihydrofolate reductase)	zone of inhibition at 200 µg/disc (Staphylococcus aureus [12])
GENTAMICIN	1 µg/mL	2 µg/mL	2 µg/mL	2 µg/mL	18 mm	25 mm	–	–	–	–	–	–	–
CCOC(=O)c1nc(N)sc1Sc1nc2ccc(C)cc2c(=O)n1Cc1ccccc1	4 µg/mL (≈ 8.84 µM)	4 µg/mL (≈ 8.84 µM)	2 µg/mL (≈ 4.42 µM)	2 µg/mL (≈ 4.42 µM)	–	–	2 µg/mL (≈ 4.42 µM)	18 mm	24 mm	20 mm	26 mm	4 µM	24 mm

From ChEMBL document CHEMBL2375290, “Nonclassical antifolates, part 3: synthesis, biological evaluation and molecular modeling study of some new 2-heteroarylthio-quinazolin-4-ones” (Eur J Med Chem, 2013)
